From ChEMBL document CHEMBL1149303 (J Med Chem, 2004)
Calls of active or inactive are those of the source. The calls are words filed in the database; no cut-off is given here.

Experiments:
[1] = biological target: T1, Prostaglandin G/H synthase 2 (Homo sapiens, UniProt P35354); format: tissue-based, Blood
T1 sequence (P35354 whole entry): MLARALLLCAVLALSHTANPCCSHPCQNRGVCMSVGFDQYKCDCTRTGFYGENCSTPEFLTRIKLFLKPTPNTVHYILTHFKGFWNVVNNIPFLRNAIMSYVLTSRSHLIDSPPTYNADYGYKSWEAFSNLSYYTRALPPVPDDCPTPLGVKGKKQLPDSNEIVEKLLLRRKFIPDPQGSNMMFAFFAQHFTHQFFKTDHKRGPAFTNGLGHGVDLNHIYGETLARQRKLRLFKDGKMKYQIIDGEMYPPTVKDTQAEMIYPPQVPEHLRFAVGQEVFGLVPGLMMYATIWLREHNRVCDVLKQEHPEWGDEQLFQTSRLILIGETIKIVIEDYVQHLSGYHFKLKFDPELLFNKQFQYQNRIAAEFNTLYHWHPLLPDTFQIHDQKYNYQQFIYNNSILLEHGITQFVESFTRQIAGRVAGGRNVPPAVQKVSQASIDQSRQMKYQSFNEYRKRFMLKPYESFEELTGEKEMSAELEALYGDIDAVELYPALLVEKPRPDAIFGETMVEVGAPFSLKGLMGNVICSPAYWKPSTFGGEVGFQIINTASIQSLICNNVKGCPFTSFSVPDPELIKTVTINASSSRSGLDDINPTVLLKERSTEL

[2] = biological target: Prostaglandin G/H synthase 1 (Homo sapiens, UniProt P23219)
Rattus norvegicus [3] = assay: Antiinflammatory activity against carrageenan-induced oedema in Wistar rat paw at 3 mg/kg, ip after 3 hrs relative to control; format: functional; conditions: route intraperitoneal
Procedure, shortened: (§1)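 Wistar rats (250 g) got the drug ip from a 10 mg/mL DMSO solution. 1 h later, 0.1 mL of 1% λ-carrageenan was injected into the plantar region of the right paw. After 3 h the rats were euthanized with nembutal (100 mg/kg), and paws were cut at the ankle and weighed. Swelling inhibition is given as % vs the control group (6 rats/group, mean ± SEM).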

[4] = Dissociation constant, pKa by sulfonamide/sulfonamidate equilibrium; format: physicochemical
Procedure, shortened: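 pKa was determined by UV spectrophotometry, to assign each compound's ionic state at pH 7.4.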

Rattus norvegicus [5] = assay: Antiinflammatory activity against carrageenan-induced oedema in Wistar rat paw at 30 mg/kg, ip after 3 hrs relative to control; format: functional; conditions: route intraperitoneal
Procedure, shortened: as §1

Rattus norvegicus [6] = assay: Antiinflammatory activity against carrageenan-induced oedema in Wistar rat paw at 10 mg/kg, ip after 3 hrs relative to control; format: functional; conditions: route intraperitoneal
Procedure, shortened: as §1

[7] = Dissociation constant, pKa by pyridinium/pyridine equilibrium; format: physicochemical
Procedure, shortened: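 Ionisation constant measured by UV spectrophotometry.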

Homo sapiens = organism: Homo sapiens; assay: Selectivity ratio of IC50 for human COX1 to IC50 for human COX2
Procedure, shortened: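 Human whole blood, each compound tested in triplicate at 0.01–100 µmol/L final, vehicle DMSO. COX-1: blood preincubated 15 min at 37 °C, stimulated with calcium ionophore A-23,187 for 15 min, serum TXB2 by EIA. COX-2: heparinized blood preincubated 15 min, then LPS (100 µg/mL final, E. coli B4) for 24 h at 37 °C, plasma PGE2 by EIA. Ratio taken as IC50 COX-1/IC50 COX-2.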

Rattus norvegicus [8] = assay: Lethality in Wistar rat at 30 mg/kg, ip in carrageenan-induced paw oedema model; format: functional, organism-based; design: dose 30 mg/kg
Procedure, shortened: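 Wistar rats (250 g) were dosed ip from a 10 mg/mL DMSO solution, 1 h before 0.1 mL of 1% λ-carrageenan in the right hind paw. Deaths were noted over the following 3 h paw-oedema period in groups of six rats.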

Sequence of Prostaglandin G/H synthase 1 (P23219 whole entry): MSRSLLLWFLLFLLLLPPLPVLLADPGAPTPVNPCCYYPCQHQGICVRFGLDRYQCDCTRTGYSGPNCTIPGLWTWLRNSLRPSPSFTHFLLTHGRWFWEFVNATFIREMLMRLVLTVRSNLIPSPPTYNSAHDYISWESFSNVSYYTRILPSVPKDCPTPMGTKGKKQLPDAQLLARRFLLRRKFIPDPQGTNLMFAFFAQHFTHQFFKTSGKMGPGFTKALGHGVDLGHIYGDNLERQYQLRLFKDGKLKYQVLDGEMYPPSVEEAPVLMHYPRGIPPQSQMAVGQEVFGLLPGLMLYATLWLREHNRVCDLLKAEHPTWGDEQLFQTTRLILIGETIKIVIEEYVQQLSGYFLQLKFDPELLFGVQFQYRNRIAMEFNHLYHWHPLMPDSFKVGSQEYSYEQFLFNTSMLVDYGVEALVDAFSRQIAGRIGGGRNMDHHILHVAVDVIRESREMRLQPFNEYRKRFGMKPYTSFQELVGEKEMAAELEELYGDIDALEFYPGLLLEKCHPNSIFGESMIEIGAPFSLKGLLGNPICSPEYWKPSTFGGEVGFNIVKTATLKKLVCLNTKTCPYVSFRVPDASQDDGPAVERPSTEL

IC50 [1] [nM] | IC50 [2] [nM] | pKa [4] | pKa [7] | Ratio IC50 (Homo sapiens) | SMILES | inhibition in vivo at 3 mg/kg (Rattus norvegicus [3]) [%] | inhibition in vivo at 30 mg/kg (Rattus norvegicus [5]) [%] | inhibition in vivo at 10 mg/kg (Rattus norvegicus [6]) [%] | Activity (Rattus norvegicus [8])
> 100000 | 18400 |  |  |  | CCCS(=O)(=O)Nc1ccncc1Oc1ccccc1 |  |  |  | 
 |  | < 1 | 6.81 |  | O=S(=O)(Nc1ccncc1Oc1ccccc1)C(F)(F)F | 10.9 | 46.4 | 26 | 
3280 | 2440 | < 4 | 7.98 | 0.75 | CCS(=O)(=O)Nc1ccncc1Oc1ccc(Cl)cc1 |  |  |  | 
> 100000 | > 100000 | < 1 | 5.3 |  | O=S(=O)(c1ccccc1)c1cnccc1NS(=O)(=O)C(F)(F)F |  |  |  | 
150 | 270 |  |  | 1.74 | O=S(=O)(Nc1ccncc1Oc1ccccc1Cl)C(F)(F)F |  |  |  | 
1530 | 360 | < 1 | 6.71 | 0.24 | O=S(=O)(Nc1ccncc1Oc1ccc(Cl)cc1)C(F)(F)F |  |  |  | 
> 100000 | 410 | 2.98 | 8.13 |  | CS(=O)(=O)Nc1ccncc1Oc1ccccc1 |  |  |  | Active
1870 | 1450 | < 4 | 7.97 | 0.77 | CS(=O)(=O)Nc1ccncc1Oc1ccc(Cl)cc1 | 28.7 |  | 35.1 | Active
> 100000 | > 100000 |  |  |  | CS(=O)(=O)Nc1ccncc1S(=O)(=O)c1ccccc1 |  |  |  | 
47600 | 4630 |  |  | 0.097 | CN(c1ccccc1)c1cnccc1NS(=O)(=O)C(F)(F)F |  |  |  | 
 |  |  |  |  | CS(=O)(=O)Nc1ccc([N+](=O)[O-])cc1Oc1ccccc1 [NIMESULIDE] | 23.7 | 44.3 | 40.2 | 
1990 | 10900 | < 4 | 7.74 | 5.45 | CS(=O)(=O)Nc1ccncc1Oc1cccc(Cl)c1 | 10.9 |  | 21 | Active
1190 | 3620 |  |  | 3.05 | CS(=O)(=O)Nc1ccncc1Sc1ccccc1 | 7.44 |  | 40.7 | Active
13800 | 240 |  |  | 0.02 | O=S(=O)(Nc1ccncc1Oc1ccc(Br)cc1)C(F)(F)F | 5 | 36.7 | 8.33 | 
130 | 1030 |  |  | 7.92 | CS(=O)(=O)Nc1ccncc1Oc1ccccc1Cl | 9.47 | 62.8 | 37.5 | 
> 100000 | > 100000 |  |  |  | O=S(=O)(Nc1ccncc1Oc1cc(Cl)cc(Cl)c1)C(F)(F)F |  |  |  | 
> 100000 | > 100000 |  |  |  | CS(=O)(=O)Nc1ccncc1Oc1cc(Cl)cc(Cl)c1 | 18 | 21.3 | 18 | 
> 100000 | 25600 | < 1 | 5.69 |  | O=S(=O)(Nc1ccncc1[S+]([O-])c1ccccc1)C(F)(F)F (stereo not drawn) |  |  |  | 
440 | 260 |  |  | 0.59 | COc1ccc(Oc2cnccc2NS(=O)(=O)C(F)(F)F)cc1 |  |  |  | 
> 100000 | 2270 |  |  |  | O=S(=O)(Nc1ccncc1Oc1cccc(Cl)c1)C(F)(F)F |  |  |  | 
14100 | 5340 |  |  | 0.38 | CCS(=O)(=O)Nc1ccncc1Oc1ccccc1 |  |  |  | 
9690 | 2300 |  |  | 0.24 | CCCS(=O)(=O)Nc1ccncc1Oc1ccc(Cl)cc1 |  |  |  | 
2360 | 1810 |  |  | 0.76 | COc1ccc(Oc2cnccc2NS(C)(=O)=O)cc1 |  |  |  | 
7600 | 1410 | < 4 | 7.86 | 0.18 | CS(=O)(=O)Nc1ccncc1Oc1ccc(Br)cc1 |  |  |  | 
2550 | 1370 |  |  | 0.54 | O=S(=O)(Nc1ccncc1Oc1ccc(Cl)cc1Cl)C(F)(F)F |  |  |  | 

SMILES | IC50 [1] [nM] | IC50 [2] [nM] | pKa [4] | pKa [7] | Ratio IC50 (Homo sapiens) | inhibition in vivo at 3 mg/kg (Rattus norvegicus [3]) [%] | inhibition in vivo at 30 mg/kg (Rattus norvegicus [5]) [%] | inhibition in vivo at 10 mg/kg (Rattus norvegicus [6]) [%] | Activity (Rattus norvegicus [8])
CS(=O)(=O)Nc1ccncc1Oc1ccc(Cl)cc1Cl | 120 | 620 | < 4 | 7.81 | 5.15 | 20.9 | 32.7 | 15.8 | 
O=S(=O)(Nc1ccncc1Nc1ccccc1)C(F)(F)F | 90 | 180 |  |  | 2.03 | 22.7 | 44 | 34.5 | 
O=S(=O)(Nc1ccncc1Sc1ccccc1)C(F)(F)F | 530 | 410 | < 1 | 6.54 | 0.78 |  |  |  | 
